Assay outcomes deposited in PubChem BioAssay by several laboratories.
In the library only some 5% were active in any assay of this set; here they are far more common.
XBP1 UPR activ – activators of adaptive XBP1 UPR arm, primary screen, cell-based, CHO-XBP1 luciferase reporter, luminescence, uHTS; AID 463104, 2010; IRE1-XBP1 UPR activation; percent of tunicamycin response, DMSO as zero; hit rate 0.33% among 330,000; activation, % at 20 µM;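 active = versus positive control, 20 µM dose yields 30% or more activation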;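 note: 100% = tunicamycin at 10 µg/mL and 0% = DMSO only wells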
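Material: CHO-XBP1 cells stably carrying IRE1-XBP1-driven luciferase reporter / Amount: 1000 cells per well / Compound: 20 µM, 1% DMSO / Times: 6 h treatment, 37 °C / Detection: luciferase luminescence / Measure: % activation of reporter signal versus tunicamycin and DMSO controls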
Beta cell apopt – inhibitors of cytokine-induced beta cell apoptosis, primary screen, luminescence. AID 435005, 2010. INS-1E cytokine-induced death, ATP luminescence, 48 h; percent of positive-control rescue, neutral wells zero. protection from apoptosis, % (test concentration not listed). hit rate 0.8% among 300,000;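 active = Every replicate reaches about 75%, or at least half do and their mean reaches it too, limit read from the data; inconclusive = At least half of replicates reach the limit but their mean does not; inactive = Under half of replicates reach the limit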;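 note: 0% = cytokine-treated negative control wells and 100% = positive control rescue; higher means more ATP so stronger rescue from cytokine killing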
T cruzi repl – inhibitors of intracellular T. cruzi growth, primary screen, luminescence, NIH3T3 host cells; T. cruzi beta-gal in NIH3T3, 90 h; inhibition, % (concentration not given with the values); hit rate 1.4% among 300,000; AID 1885, 2009;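 active = mean inhibition across valid replicates above about 55%, limit read from the data; inconclusive = mean below that limit but half or more replicates reach it; inactive = mean below it, under half of replicates reach it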;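 note: signal also drops with host cell toxicity which is not excluded here; 0% = plate median of DMSO wells and 100% = zero luminescence signal; higher percent means less beta-gal luminescence so fewer parasites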
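compound dosing = single 50 nL compound addition per well in DMSO | material = NIH/3T3 host cells with β-galactosidase reporter T. cruzi | input = 5,000 host fibroblasts per well | timing = ≥90 h infection period, 3 h prior cell attachment | read-out basis = percent inhibition of parasite-derived β-gal signal | detection = GalScreen β-gal luminescence, detergent lysis, 60 min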
CHOP UPR activ – activators of apoptotic CHOP UPR arm, primary screen, cell-based, CHO-CHOP luciferase reporter, luminescence, uHTS; UPR activation; percent of tunicamycin response over DMSO baseline; activation, % at 10 µM; hit rate 0.34% among 330,000; AID 449763, 2010;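 active = at 10 µM dose, activation of 40% or more, normalized to positive control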;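 note: 100% = tunicamycin at 10 µg/mL and 0% = DMSO alone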
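Test system: CHO-CHOP cells, stable luciferase reporter of PERK-eIF2a-CHOP signalling | Quantity: 500 CHO-CHOP cells per well | Buffer or medium: F12 plus 10% serum | Compound dosing: 10 µM single point, 0.5% DMSO | Schedule: 6 h compound treatment, 37 °C | Signal: Luciferase luminescence | Control set: Tunicamycin high control, DMSO low control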
CSC inhib – cancer stem cell viability inhibitors, primary screen, luminescence; hit rate 1.1% among 300,000; inhibition, % at 7.5 µM; cancer stem cell-like cells viability; AID 2717, 2010; in the data active = inhibition above about 75%; inconclusive = no clear call, values can overlap the other calls; tested in HMLE shEcad cells
Mdm2 MdmX PPI – inhibitors of human Mdm2-MdmX association, primary screen, cell-based, luminescence, split luciferase, SaOS-2, uHTS; Protein Mdm4 (Homo sapiens) + E3 ubiquitin-protein ligase Mdm2 (Homo sapiens), …; SaOS-2 split-luciferase Mdm2/MdmX complementation; inhibition, % at 8 µM; hit rate 3% among 330,000; AID 485346, 2010;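 active = inhibition of at least 50% at 8 µM in the primary screen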
Target sequence (O15151 whole entry, looked up): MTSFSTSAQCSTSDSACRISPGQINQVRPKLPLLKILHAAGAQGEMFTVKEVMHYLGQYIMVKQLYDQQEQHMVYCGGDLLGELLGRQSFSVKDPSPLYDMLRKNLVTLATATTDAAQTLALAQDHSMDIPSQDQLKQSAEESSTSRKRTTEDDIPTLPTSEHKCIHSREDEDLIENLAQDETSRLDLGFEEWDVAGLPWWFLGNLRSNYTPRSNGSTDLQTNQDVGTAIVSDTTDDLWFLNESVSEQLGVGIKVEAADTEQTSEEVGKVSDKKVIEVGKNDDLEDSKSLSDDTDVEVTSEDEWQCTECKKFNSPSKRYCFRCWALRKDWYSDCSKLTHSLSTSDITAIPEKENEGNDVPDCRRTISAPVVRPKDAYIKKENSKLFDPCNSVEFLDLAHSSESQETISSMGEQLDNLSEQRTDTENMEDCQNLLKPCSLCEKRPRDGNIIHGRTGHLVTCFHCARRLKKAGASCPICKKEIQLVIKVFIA
Target sequence (Q00987 whole entry, looked up): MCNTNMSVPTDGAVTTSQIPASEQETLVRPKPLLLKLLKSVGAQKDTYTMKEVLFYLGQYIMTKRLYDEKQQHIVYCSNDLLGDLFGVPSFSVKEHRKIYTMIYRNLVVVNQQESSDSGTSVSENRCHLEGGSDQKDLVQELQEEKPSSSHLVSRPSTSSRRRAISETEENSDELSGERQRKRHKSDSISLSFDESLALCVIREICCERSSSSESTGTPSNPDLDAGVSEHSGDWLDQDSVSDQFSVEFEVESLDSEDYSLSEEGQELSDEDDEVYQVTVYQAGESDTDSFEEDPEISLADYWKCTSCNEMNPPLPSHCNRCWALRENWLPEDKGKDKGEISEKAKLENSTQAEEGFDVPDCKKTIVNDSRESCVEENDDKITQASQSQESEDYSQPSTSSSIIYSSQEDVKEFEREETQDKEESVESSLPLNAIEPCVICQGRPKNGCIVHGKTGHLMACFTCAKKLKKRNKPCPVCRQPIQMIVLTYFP
* = called active by the depositor; ? = inconclusive; . = not tested or not shown; ! = a repeat was not active.

SMILES	XBP1 UPR activ	Beta cell apopt	T cruzi repl	CHOP UPR activ	CSC inhib	Mdm2 MdmX PPI
COc1ccc(-c2nnc(NC(=O)c3ccc(S(=O)(=O)N4CCc5ccccc5C4)cc3)o2)cc1	0	4	73*	10	.	42
CCc1ccccc1NC(=S)N(CCN(C)C)Cc1cccs1	0	-2	-3	0	-9	23
Cc1cc(C)c(OCC(=O)NCC(C)(C)N2CCOCC2)c(C)c1	3	2	6	0	10	4
Cc1nc2ccccc2cc1C(=O)N(C)Cc1ccccc1	0	.	0	1	-12	25
O=C(/C=C/c1ccc2c(c1)OCO2)NCCSCc1ccc(Cl)cc1	0	-3	-6	-1	93*	18
Cc1ccc(CNC(=O)CN(C(=O)C2(C)CC(=O)N=C3C=CC=CN32)c2ccc(F)cc2)cc1 (centres undefined)	-5	-5	-2	-1	-4	-1
Cc1ccc(OCC(=O)Nc2cc(S(=O)(=O)N3CCCCC3)ccc2N2CCN(C)CC2)c(C)c1	6	11	60*	4	14	40
CSc1nc(NCC(C)O)c2c3c(sc2n1)CN(C)CC3 (centres undefined)	-3	-6	10	-1	-8	-4
COCCn1cnc2c(c1=O)c1nc3ccccc3nc1n2/N=C/c1cccc(OC)c1	12	45	26	1	18	42
O=C(NCc1ccccc1)C1=C[C@@H](C2CC2)C[C@@H](OCc2ccc(CO)cc2)O1	-3	-7	11	0	-1	-3
O=c1cc(C(F)(F)F)[nH]c2c(OC(F)(F)F)cccc12	-1	6	-20	1	79*	-8
C=CCNC(=O)c1ccc(N(Cc2ccc(Cl)cc2)S(C)(=O)=O)cc1	1	-5	-9	0	-5	19
COC(=O)c1cccc(Nc2cc(C)nc(-c3ccccc3O)n2)c1	1	24	58*	1	?	14
CCOC(=O)c1ccccc1OC(=O)CS(=O)c1ccccc1[N+](=O)[O-] (centres undefined)	0	-10	-21	-2	-11	0
CCC(=O)N(Cc1cc(=O)[nH]c2ccccc12)c1ccccc1	-1	-3	-1	1	0	5
Cc1nnc(SCc2ccc(Cl)cc2)nc1/C=C/N(C)C	0	-3	61*	1	27	43
C/C(=N\OC(=O)NC1CCCCC1)c1sc(-c2ccccc2)nc1C	-1	11	58*	0	50	-13
CCOc1ccc(NC(=O)C(CC(=O)O)Cc2ccccc2)cc1 (centres undefined)	0	-1	-14	1	1	-3
Cc1ccc([C@@H]2CC=C(C(=O)O)[C@H](c3cccc(F)c3)N2S(=O)(=O)c2ccccc2C)cc1	-1	-4	.	1	.	19
Cc1nn(Cc2ccccc2)c(C)c1C(=O)OCC(=O)c1cc(C)n(CC(F)(F)F)c1C	-3	9	34	-2	78*	29
Cc1ccc(-n2c(C)cc(/C=N/NC(N)=S)c2C)cc1	17	8	65*	8	-8	21
CC1CCN(c2ccc(C(=O)Nc3ccc4c(c3)OCO4)cc2[N+](=O)[O-])CC1	4	13	25	0	78*	18
CCCc1[nH]c2ccc(C(=O)OC)cc2c1CCC	3	-2	19	2	16	24
Cn1c2ccccc2c2cnn(CC(=O)N3CCCCC3)c(=O)c21	-1	-2	21	1	4	-20
O=C(Nc1ccccc1N1CCN(C(=O)c2ccc(Cl)cc2)CC1)c1ccc(Br)cc1	2	.	64*	0	-3	18
SMILES	XBP1 UPR activ	Beta cell apopt	T cruzi repl	CHOP UPR activ	CSC inhib	Mdm2 MdmX PPI
CNC(=O)C1=C(C)Nc2nc3ccccc3n2C1c1ccc(F)cc1 (centres undefined)	-2	-5	-9	-2	-26	13
O=C(NCc1cn(-c2ccccc2)nc1-c1ccccc1)c1cc([N+](=O)[O-])cc([N+](=O)[O-])c1	-5	10	62*	0	-4	23
COc1cccc(CN(C)C(=O)/C=C/c2ccc(S(=O)(=O)N3CCCCCC3)cc2)c1	-5	-1	16	-1	.	23
Cc1[nH]c(=O)[nH]c(=O)c1CSc1nnc(CCCCCNC(=O)OC(C)(C)C)o1	1	-2	-8	1	-8	-6
CSc1nc(NC(C)(C)C)nc(Oc2ccc(=O)n(C)n2)n1	2	2	-7	-1	-13	8
Cc1ccc2nc(N/C(N)=N/S(=O)(=O)c3ccc([N+](=O)[O-])cc3)nc(C)c2c1	1	5	58*	3	-11	23
Cc1cc(C)nc(SCc2ccc(C(=O)NNC(=O)Nc3cccc(Cl)c3)cc2)n1	.	-4	-7	.	111*	.
O=[N+]([O-])c1ccc(CSc2ccc(S(=O)(=O)N3CCCCC3)cn2)cc1	-3	0	.	1	-8	21
COc1ccc(N2CCN(C(=O)NCc3ccc(OC)c(OC)c3)CC2)cc1	0	4	-1	0	-1	15
CN(C)CCCN(C(=O)COc1ccc(Cl)cc1)c1nc2cc3c(cc2s1)OCO3	7	114*	23	6	-4	29
COc1cc(-c2noc(C)c2C#CCO)cc(OC)c1OC	-1	-6	-17	-1	2	28
Cc1ccn2c(=O)nc(SCC(=O)N3N=C(c4cccs4)CC3c3ccc(F)cc3)nc2c1 (centres undefined)	-2	7	59*	2	-4	23
C/C(=N\Nc1nc(C)cc(-c2ccccc2)n1)c1ccc(F)cc1	-1	78*	7	4	17	-11
CSC1=C(C#N)C(=O)NC(c2ccccc2O)S1 (centres undefined)	-3	-1	-5	-1	-3	26
Cc1ccc(N2C(=O)N(CC(=O)Nc3ccccc3C(F)(F)F)C(=O)C2C)cc1 (centres undefined)	-2	0	.	0	.	-27
